Test results as given in ChEMBL document CHEMBL1121602, “Analogues of 8-[[6-(diethylamino) hexyl]amino]-6-methoxy-4-methylquinoline as candidate antileishmanial agents” (1980).
The source made the active and inactive calls. The rule behind the calls is not given here.

Columns and labels:
Cricetinae gen. sp. [1] = test: Antileishmanial activity against Leishmania donovani in hamsters at a concentration of 52 mg/kg; format: functional
Summary of the method: (§1)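 L. donovani infection in hamsters, following an earlier-cited protocol. Meglumine antimoniate was the reference drug. A G index, the activity of each test agent relative to the reference, was calculated from the dose-response data.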

[2] = G index = SD90 for meglumine antimoniate / SD90 for the compound; format: functional; summary of the method: as §1
Cricetinae gen. sp. [3] = test: Antileishmanial activity against Leishmania donovani in hamsters at a concentration of 13 mg/kg; format: functional; summary of the method: as §1
Cricetinae gen. sp. [4] = test: Antileishmanial activity against Leishmania donovani in hamsters at a concentration of 0.20 mg/kg; format: functional; details: dose 0.2 mg/kg; summary of the method: as §1
Cricetinae gen. sp. [5] = test: Antileishmanial activity against Leishmania donovani in hamsters at a concentration of 0.05 mg/kg; format: functional; summary of the method: as §1
Cricetinae gen. sp. [6] = test: Antileishmanial activity against Leishmania donovani in hamsters at a concentration of 0.81 mg/kg; format: functional; summary of the method: as §1
Cricetinae gen. sp. [7] = test: Antileishmanial activity against Leishmania donovani in hamsters at a concentration of 208 mg/kg.; format: functional; summary of the method: as §1
Cricetinae gen. sp. [8] = test: Antileishmanial activity against Leishmania donovani in hamsters at a concentration of 13 mg/kg; I = inactive; format: functional, organism-based; parameters: dose 13 mg/kg; summary of the method: as §1
Cricetinae gen. sp. [9] = test: Antileishmanial activity against Leishmania donovani in hamsters at a concentration of 0.81 mg/kg; I = inactive; format: functional, organism-based; parameters: dose 0.81 mg/kg; summary of the method: as §1
Cricetinae gen. sp. [10] = test: Antileishmanial activity against Leishmania donovani in hamsters at a concentration of 13 mg/kg (toxic); format: functional; summary of the method: as §1

SMILES	Supression (Cricetinae gen. sp. [1])	G Index [2]	Supression (Cricetinae gen. sp. [3])	Supression (Cricetinae gen. sp. [4])	Supression (Cricetinae gen. sp. [5])	Supression (Cricetinae gen. sp. [6])	Supression (Cricetinae gen. sp. [7])	Supression (Cricetinae gen. sp. [8])	Supression (Cricetinae gen. sp. [9])	Supression (Cricetinae gen. sp. [10])
CCN(CCO)CCCCCCNc1cc(OC)cc2c(C)ccnc12.Cl	95.4%	3.4	79.2%	–	–	–	–	–	–	–
CCCN(CCC)CCCCCCNc1cc(OC)cc2c(C)ccnc12.Cl	–	333	–	99.9%	31%	99.9%	–	–	–	–
CCN(CC)CCCCCCNc1cc(OC)cc2c(C)ccnc12 [SITAMAQUINE]	–	474	–	99.6%	83.7%	100%	–	–	–	–
CCN(CC)CCCCCCNc1cc(OC)cc2c(C)cc(O)nc12	–	–	–	–	–	–	62.8%	inactive	inactive	–
COc1cc(NCCCCCCNCCO)c2nccc(C)c2c1.Cl	–	300	99.9%	–	–	–	–	–	–	–
CCN(C(C)C)C(C)CCCCCNc1cc(OC)cc2c(C)ccnc12.Cl.Cl (stereo unspecified)	–	–	–	97.3%	–	100%	–	–	–	95.4%
CCN(CC)CCCCCCCNc1cc(OC)cc2c(C)ccnc12.Cl.Cl	–	96.8	100%	73.1%	–	99.8%	–	–	–	–
CCN(CC)CCCCCNc1cc(OC)cc2c(C)ccnc12	100%	178	100%	91.5%	–	100%	–	–	–	–
COc1cc(NCCCCCCNC2CCC2)c2nccc(C)c2c1.Cl	100%	188	100%	–	–	99.2%	–	–	–	–
COc1cc(NCCCCCCN(C(C)C)C(C)C)c2nccc(C)c2c1.Cl.Cl	–	310	97.5%	97.4%	20.2%	100%	–	–	–	–
CCN(CC)CCCCCCNc1cc(OC)c(OC)c2c(C)ccnc12.Cl.Cl	–	401	99.9%	100%	68%	100%	–	–	–	–
COc1cc(NCCCCCC(C)NC(C)C)c2nccc(C)c2c1.Cl (stereo unspecified)	–	300	–	97.3%	–	100%	–	–	–	95.4%
